The list is not random: actives were taken first. Their share in the collection is about 1.9%.
TbHK1 inh: Trypanosoma brucei hexokinase 1 inhibitors, primary screen, biochemical, G6PDH-coupled NADH absorbance, MLSCN library; recombinant TbHK1, G6PDH-coupled NADH A340; AID 1430, 2008; hexokinase 1 [Trypanosoma brucei]; 0.11% of 220,000 active; inhibition, % at 10 µM;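 active = inhibition of 50% or more in the single-dose primary screen; inactive = inhibition below 50%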
RanGTP-Impb inh: inhibitors of RanGTP-importin-beta interaction, primary screen, biochemical, FRET, CFP-Ran, YFP-importin-beta, homogeneous | Ran GTPase (GTP-bound) - importin-beta complex | cell-free CFP-Ran/YFP-importin-beta FRET ratio | AID 2216, 2009 | 1.1% of 300,000 active | inhibition, % (concentration not given with the values);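 active = more than half of the replicate wells show a fall in the fluorescence ratio signal beyond about 16%, limit read from the data, passing the limit was not always enough; inconclusive = exactly half of the replicate wells pass the set limit; inactive = fewer than half of replicates pass the limit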
Runt-SMMHC FRET: inhibitors of RUNX1 Runt–CBFb-SMMHC binding, primary screen, biochemical, FRET, Cerulean-Runt, Venus-CBFb-SMMHC, uHTS. Cerulean-Runt/Venus-CBFb-SMMHC FRET ratio 530/480, 1 h. 0.74% of 220,000 active. Runt-related transcription factor 1 (Homo sapiens) + Core-binding factor subunit beta …. inhibition, % at 20 µM;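 active = mean inhibition across duplicate retests at 20 µM reaching about 50%, limit read from the data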;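 note: inhibitors lower the FRET ratio by blocking Runt binding to CBFb-SMMHC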
Hck Nef HTS: inhibitors of Nef-activated human Hck kinase, primary screen, biochemical, Z-Lyte FRET, 384-well, Hck-YEEI; Tyrosine-protein kinase HCK (Homo sapiens), P08631; Recombinant Hck-YEEI plus Nef, Z-Lyte FRET kinase assay; inhibition, % at 20 µM; 0.68% of 220,000 active;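 active = Hck-Nef kinase inhibition above about 50%, limit read from the data; inactive = inhibition below that limit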
Target sequence (P08631 whole entry, looked up): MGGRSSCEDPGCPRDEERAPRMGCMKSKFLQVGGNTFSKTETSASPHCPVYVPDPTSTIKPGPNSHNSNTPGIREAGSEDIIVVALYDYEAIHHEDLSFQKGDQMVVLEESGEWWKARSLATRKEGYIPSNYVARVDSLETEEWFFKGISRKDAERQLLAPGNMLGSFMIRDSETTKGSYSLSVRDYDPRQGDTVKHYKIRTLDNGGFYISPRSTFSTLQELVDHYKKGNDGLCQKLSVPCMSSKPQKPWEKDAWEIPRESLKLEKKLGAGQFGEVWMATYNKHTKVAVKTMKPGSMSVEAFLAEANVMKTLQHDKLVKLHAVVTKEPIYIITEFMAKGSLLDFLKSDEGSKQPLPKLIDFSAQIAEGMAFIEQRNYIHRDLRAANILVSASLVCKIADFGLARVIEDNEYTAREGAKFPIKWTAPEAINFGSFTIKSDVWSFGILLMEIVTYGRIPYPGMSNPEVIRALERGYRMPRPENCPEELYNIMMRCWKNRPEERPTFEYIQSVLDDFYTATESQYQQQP
Runt-CBFb FRET: inhibitors of RUNX1 Runt–CBFb binding, primary screen, biochemical, FRET, Cerulean-Runt, Venus-CBFb, uHTS; Runt-related transcription factor 1 (Homo sapiens) + Core-binding factor subunit beta …; Cerulean-Runt/Venus-CBFb FRET ratio 530/480, 1 h; inhibition, % at 20 µM; 0.46% of 220,000 active; AID 1496, 2009;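 active = inhibition over about 50% at 20 µM in the single-dose screen, limit read from the data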
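Assay system: Cerulean-Runt domain / Medium: Tris 50 mM pH 7.5, KCl, K2SO4, 0.01% BSA / Timing: protein complex preformed 1 h, compound exposure 1 h, room temperature, dark / Measured by: FRET, excitation 422 nm, emission at 530 and 480 nm / Evaluation: loss of energy transfer signal / Control set: 5 µM unlabeled CBFb as full-inhibition high control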
Runt-CBFb TRFRET: inhibitors of RUNX1 Runt–CBFb binding, biochemical, TR-FRET; shares compounds with Runt-CBFb FRET; TR-FRET RUNX1 Runt domain-CBFb binding; inhibition, % at 20 µM; 20% of 480 active; in the data active = inhibition above about 40%
YIC counter: YIC intramolecular FRET probe signal interference, dose response, counter-screen for RanGTP-importin-beta inhibitor project, biochemical, fluorescence FRET | 40% of 1,000 active | IC50, µM | shares compounds with RanGTP-Impb inh | AID 435026, 2010 | Purified YIC probe, intramolecular FRET ratio YFP/CFP;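 active = fitted half-maximal inhibitory concentration no more than tenfold above the top dose tested; inconclusive = flat fit with 30 to 70% activity, or poor fit; inactive = half-maximal concentration beyond tenfold above the top dose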
Hck-Nef confirm: retest of Hck:Nef kinase inhibitor hits, confirmation, biochemical, Z-Lyte FRET, 384-well, p-Tyr peptide counterscreen; Recombinant Hck-YEEI:Nef, Z-Lyte FRET kinase assay; 28% of 1,300 active; calls only at 10 µM; shares compounds with Hck Nef HTS;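 active = average inhibition of at least 50%, with Z-scores no higher than 3 in both the phospho-tyrosine peptide and fluorescence counterscreens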
Of the large screens only hits and unclear results are named; the others gave an inactive call (follow-up assays come after a bar, where shown).

N#Cc1c(C#N)c(-c2ccccc2)n(-c2ccccc2)c1N	none
CCOc1cc(-c2nc3ccccc3s2)ccc1O	Runt-SMMHC FRET 117, Hck Nef HTS active, Runt-CBFb FRET 55 | Runt-CBFb TRFRET inactive
CCn1c(CSc2nc3ccccc3[nH]2)nc2cc(C(=O)O)ccc21	none
Oc1ccc(N=Cc2ccc(-c3cccs3)s2)cc1	RanGTP-Impb inh 28.3, Runt-CBFb FRET 69.2 (no result: Runt-SMMHC FRET) | Runt-CBFb TRFRET 49.9
Cc1noc(C(F)(F)F)c1C(=O)NNC(=O)c1cccc(C(F)(F)F)c1	none
CCC(CC)Nc1ccc(C(CC(N)=O)NC(=O)Cc2cccc3ccccc23)cc1[N+](=O)[O-] (centres undefined)	none (no result: TbHK1 inh, Runt-SMMHC FRET, Hck Nef HTS, Runt-CBFb FRET)
CNC(=O)C(=O)Nc1cc2c3c(c1)C(C)C(=O)N3CCC2 (centres undefined)	none (no result: TbHK1 inh, Runt-SMMHC FRET, Hck Nef HTS, Runt-CBFb FRET)
COc1ccc(NC(=O)CN(C)C(=O)Cc2ccc3c(c2)CCC3)cc1	none (no result: TbHK1 inh, Runt-SMMHC FRET, Hck Nef HTS, Runt-CBFb FRET)
CC(=O)c1ccc(NC(=O)C(=O)c2cn(CC(=O)N3CCCCC3)c3ccccc23)cc1	none
C=CCn1c(O)c(C=Nc2ccccc2)sc1=S	none
Fc1ccccc1N1CC(c2ccccc2)C(c2cccs2)=N1 (centres undefined)	RanGTP-Impb inh 19.5, Runt-SMMHC FRET 61.6 | YIC counter 13.9
CCNc1ccc2c(Cl)cc(=O)oc2c1	RanGTP-Impb inh 36, Runt-SMMHC FRET 95, Hck Nef HTS 52, Runt-CBFb FRET 55 | Runt-CBFb TRFRET inactive | Hck-Nef confirm inactive
CN(C)S(=O)(=O)c1cccc(C(=O)Nc2ccccc2[N+](=O)[O-])c1	none
O=C(Nc1cnc2ccccn2c1=O)c1ccc(Cl)cc1	none
O=C(Oc1cc2oc(=O)c3c(c2cc1Cl)CCCC3)c1ccco1	Runt-SMMHC FRET 120, Hck Nef HTS 83, Runt-CBFb FRET 68 | Runt-CBFb TRFRET inactive
O=C1c2cccc3cc([N+](=O)[O-])cc(c23)C(=O)N1/N=C/c1ccc(O)cc1O	Hck Nef HTS 55 | Hck-Nef confirm active
CC(=O)Cc1nsc(NC(=O)c2ccc(-c3cccc(C(F)(F)F)c3)o2)n1	RanGTP-Impb inh 22.2 | YIC counter inactive
COCC(C)OC(=O)c1c(N)n(CC(C)C)c2nc3ccccc3nc12 (centres undefined)	RanGTP-Impb inh 21, Runt-SMMHC FRET 126, Runt-CBFb FRET 63 | Runt-CBFb TRFRET inactive | YIC counter 26
CCn1c2ccccc2c2cc([N+](=O)[O-])ccc21	none
Nc1nc2nc(-c3ccc(OCc4ccccc4)cc3)cc(C(F)(F)F)n2n1	RanGTP-Impb inh 34, Runt-SMMHC FRET 92, Runt-CBFb FRET 80 | YIC counter 5
Cc1nc2ccc(S(=O)(=O)Nc3ccc(-c4nc5cccnc5s4)cc3)cc2s1	RanGTP-Impb inh 21, Hck Nef HTS 56, Runt-CBFb FRET 74 (not shown: Runt-SMMHC FRET) | Runt-CBFb TRFRET 86 | YIC counter 39
Cc1ccc(S(=O)(=O)NC(C(=O)Oc2cc3oc(=O)cc(C)c3cc2Cl)C(C)C)cc1 (centres undefined)	RanGTP-Impb inh inconclusive, Runt-SMMHC FRET 115, Hck Nef HTS 100, Runt-CBFb FRET 61 | Runt-CBFb TRFRET 53
c1coc(-c2nc(-c3ccco3)c(-c3ccco3)nc2-c2ccco2)c1	RanGTP-Impb inh 60, Hck Nef HTS 60, Runt-CBFb FRET 51 | Runt-CBFb TRFRET inactive | Hck-Nef confirm inactive
COc1ccc(-n2c(N)c(C(=O)NCc3ccco3)c3nc4ccccc4nc32)cc1	RanGTP-Impb inh 37, Runt-SMMHC FRET 120, Hck Nef HTS 69, Runt-CBFb FRET 51 | Runt-CBFb TRFRET inactive | Hck-Nef confirm inactive
